How the values were obtained:
[1] = Subchronic; format: in vivo, mouse; conditions: 4 weeks; for Plasma biochemistry (Mean ± SD) ALB / Plasma biochemistry (Mean ± SD) ALP / Plasma biochemistry (Mean ± SD) ALT / Plasma biochemistry (Mean ± SD) AST / Plasma biochemistry (Mean ± SD) Amy / Plasma biochemistry (Mean ± SD) BUN / Plasma biochemistry (Mean ± SD) Chol / Plasma biochemistry (Mean ± SD) Gluc / Plasma biochemistry (Mean ± SD) T.Bili: male CD-1 mice, N=6
Method in brief: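 After 4 weeks of daily gavage (80, 120 or 160 mg/kg in EPTG 3:6:1:5, or vehicle) in male CD-1 mice, heparinized blood was taken by cardiac puncture at euthanasia. Plasma ALT, AST, ALP, albumin, amylase, BUN, creatinine, glucose, cholesterol and total bilirubin were measured by a veterinary diagnostic laboratory.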

[2] = Single dose pharmacokinetic study in CD-1 mice; format: in vivo; conditions: male, CD-1, mouse, plasma, po, 120 mg/kg
Method in brief: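 Male CD-1 mice (7 weeks, ≥1 week on AIN-93M diet) were given a single gavage of 120 mg/kg (3 mg/25 g) in 0.2 mL EPTG 3:6:1:5. Groups of 5–7 were killed at 0.1, 0.25, 0.5, 1, 2, 3, 6, 12 and 24 h. Heparinized cardiac blood was spun at 5000 g for 5 min. Plasma was extracted with ethyl acetate and run on HPLC. AUC0–24h was calculated noncompartmentally; mean ± SEM.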

[3] = test system: human LNCaP/AR-Luc cells; assay: Lung metastasis of LNCaP/AR-Luc xenograft by ex vivo bioluminescence imaging; format: in vivo; conditions: SCID-NSG mice, decursinol 4.5 mg/mouse/day gavage; control 100% (10 out of 10)
[4] = Subchronic; format: in vivo, mouse; conditions: for Body Weight / Organ height (Mean ± SD) Brain / Organ height (Mean ± SD) Heart / Organ height (Mean ± SD) Kidney / Organ height (Mean ± SD) Liver / Organ height (Mean ± SD) Lung / Organ height (Mean ± SD) Prostate / Organ height (Mean ± SD) Spleen / Organ height (Mean ± SD) Testes: male CD-1 mice, N=6
Method in brief: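 24 male CD-1 mice (acclimated 2 weeks) were stratified by weight into 4 groups (N=6). They were gavaged daily, 7 days/week, for 4 weeks with 80, 120 or 160 mg/kg in EPTG 3:6:1:5, or 200 μL vehicle. Body weight was measured weekly, with the dose adjusted to it. At euthanasia organs were weighed, and plasma taken 3 h after the last dose was assayed by HPLC; […].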

[5] = test system: LNCaP/AR-luc xenograft tumor; assay: Histopathology of H&E stained xenograft tumor sections; format: in vivo, human; conditions: vs vehicle groups within each experiment
Method in brief: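 Tumors dissected at necropsy and fixed in neutral-buffered formalin. H&E-stained sections were examined for necrotic areas, hemorrhage and intravascular cancer-cell emboli.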

[6] = test system: human LNCaP/AR-Luc cells; assay: LNCaP/AR-Luc xenograft growth in SCID-NSG mice; format: in vivo; conditions: decursinol 4.5 mg/mouse/day gavage, 7 days per week, vs vehicle
Method in brief: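 Male SCID-NSG mice (n=20/group) received daily gavage in EPTG 3:6:1:20 (300 μL) starting 7 days before s.c. inoculation of 20,000 LNCaP/AR-Luc cells (1:1 Matrigel:serum-free medium, lower right flank). Caliper measurement twice weekly; volume = (L×W²)/2. Tumors weighed at necropsy. Only the 10 largest tumors per group were analyzed; mean ± SD.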

[7] = Body weight and organ weight of tumor-bearing SCID-NSG mice; format: in vivo; conditions: decursinol 4.5 mg/mouse/day
[8] = Plasma decursinol by HPLC at 3 h after the last dose in SCID-NSG mice; format: in vivo, mouse
Method in brief: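 Plasma was collected 3 h after the last daily gavage dose (4.5 mg/mouse in EPTG 3:6:1:20) from tumor-bearing male SCID-NSG mice. Plasma with chrysin internal standard was extracted twice with ethyl acetate, dried and reconstituted in methanol. HPLC used a C18 column at room temperature with a water/acetonitrile gradient (20–90% over 15 min, then 90% for 8 min) and diode-array detection at 330 nm.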

[9] = Stability of dosing preparation in EPTG excipient formula; format: physicochemical
[10] = DOH-3: 3 mg per 25 g body weight (120 mg/kg) daily gavage
[11] = DOH-4: 4 mg per 25 g body weight (160 mg/kg) daily gavage
[12] = DOH-3: 3 mg per 25 g body weight (120 mg/kg) daily gavage, 4 weeks
[13] = DOH-4: 4 mg per 25 g body weight (160 mg/kg) daily gavage, 4 weeks

CC1(C)Oc2cc3oc(=O)ccc3cc2C[C@@H]1O [decursinol]
plasma biochemistry (ALP, AST, ALT, Amy, ALB, BUN, Gluc, Chol, T. Bili) ([1]; CD-1 mice, among the 4 groups): not statistically different | Plasma biochemistry (Mean ± SD) ALB [1, 10]: 2.7 ± 0.2 g/dL | Plasma biochemistry (Mean ± SD) ALP [1, 10]: 47.2 ± 14.6 U/L | Plasma biochemistry (Mean ± SD) ALT [1, 10]: 34.3 ± 21.7 U/L | Plasma biochemistry (Mean ± SD) AST [1, 10]: 82.5 ± 29.6 U/L | Plasma biochemistry (Mean ± SD) Amy [1, 10]: 780.2 ± 70.1 U/L | Plasma biochemistry (Mean ± SD) BUN [1, 10]: 12.3 ± 2.5 mg/dL | Plasma biochemistry (Mean ± SD) Chol [1, 10]: 182.0 ± 38.8 mg/dL | Plasma biochemistry (Mean ± SD) Gluc [1, 10]: 367.3 ± 69.0 mg/dL | Plasma biochemistry (Mean ± SD) T.Bili [1, 10]: 0.27 ± 0.05 mg/dL | Plasma biochemistry (Mean ± SD) ALB [1, 11]: 2.3 ± 0.3 g/dL | Plasma biochemistry (Mean ± SD) ALP [1, 11]: 45.5 ± 9.1 U/L | Plasma biochemistry (Mean ± SD) ALT [1, 11]: 21.0 ± 7.6 U/L | Plasma biochemistry (Mean ± SD) AST [1, 11]: 72.3 ± 29.9 U/L | Plasma biochemistry (Mean ± SD) Amy [1, 11]: 668.0 ± 117.1 U/L | Plasma biochemistry (Mean ± SD) BUN [1, 11]: 14.0 ± 2.2 mg/dL | Plasma biochemistry (Mean ± SD) Chol [1, 11]: 161.0 ± 20.5 mg/dL | Plasma biochemistry (Mean ± SD) Gluc [1, 11]: 408.3 ± 130.0 mg/dL | Plasma biochemistry (Mean ± SD) T.Bili [1, 11]: 0.32 ± 0.10 mg/dL | AUC(0-t) [2]: 193 µg·h/mL | lung metastasis rate [3]: 60% | plasma decursinol level (3 h post last dose) ([4]; CD-1 mice, 80, 120, and 160 mg decursinol/kg daily gavage, 4 weeks, EPTG 3:6:1:5): increase in a dose-dependent manner | body weight change ([4]; CD-1 mice, daily gavage as high as 4 mg/25 g or 160 mg per kg, 4 weeks): did not cause body weight change | weights of liver, kidney, prostate, spleen, lung, heart, testes and brain ([4]; CD-1 mice, subchronic dosing 4 weeks, 80-160 mg/kg): did not affect | Body Weight [4, 12]: 35.97 ± 2.10 g | Organ height (Mean ± SD) Brain [4, 12]: 0.53 ± 0.03 g | Organ height (Mean ± SD) Heart [4, 12]: 0.19 ± 0.01 g | Organ height (Mean ± SD) Kidney [4, 12]: 0.59 ± 0.08 g | Organ height (Mean ± SD) Liver [4, 12]: 1.58 ± 0.14 g | Organ height (Mean ± SD) Lung [4, 12]: 0.20 ± 0.02 g | Organ height (Mean ± SD) Prostate [4, 12]: 0.10 ± 0.02 g | Organ height (Mean ± SD) Spleen [4, 12]: 0.09 ± 0.02 g | Organ height (Mean ± SD) Testes [4, 12]: 0.25 ± 0.03 g | Body Weight [4, 13]: 35.38 ± 1.71 g | Organ height (Mean ± SD) Brain [4, 13]: 0.53 ± 0.02 g | Organ height (Mean ± SD) Heart [4, 13]: 0.20 ± 0.01 g | Organ height (Mean ± SD) Kidney [4, 13]: 0.60 ± 0.08 g | Organ height (Mean ± SD) Liver [4, 13]: 1.54 ± 0.17 g | Organ height (Mean ± SD) Lung [4, 13]: 0.22 ± 0.01 g | Organ height (Mean ± SD) Prostate [4, 13]: 0.12 ± 0.02 g | Organ height (Mean ± SD) Spleen [4, 13]: 0.09 ± 0.02 g | Organ height (Mean ± SD) Testes [4, 13]: 0.24 ± 0.05 g | necrosis extent in tumor sections [5]: did not noticeably differ | decreased LNCaP/AR-Luc xenograft tumor growth (top 10 tumors) [6]: 75% | weight of liver, kidney, testes and prostate at study termination ([7]; SCID-NSG mice, vs vehicle- or D/DA-treated mice): not statistically different | Body Weight ([7]; tumor-bearing SCID-NSG mice, noticeable at 7-8 weeks of treatment): progressive body weight disadvantage | plasma decursinol level, decursinol dosing over equi-molar D/DA dosing ([8]; SCID-NSG mice, 3 hours after the last dose): 1.7 folds | concentration at 3 h ([8]; male, SCID-NSG, mouse, plasma, oral, 4.5 mg/mouse): 4100 ng/mL | time in uniformly dispersed state after dilution from stock concentrate ([9]; EPTG (3:6:1:20) formula): ≤ 20 min | time remaining as clear solution ([9]; new EPTG (3:6:1:5)): more than 1 hour
